Experimental findings from ChEMBL document CHEMBL1122240, “Inhibition by carboxamides and sulfoxides of liver alcohol dehydrogenase and ethanol metabolism” (J Med Chem, 1983) are described below.

Series [1] has as its target Alcohol dehydrogenase (Equus caballus, UniProt P00327+P00328). Briefly: In vitro inhibition against horse liver alcohol dehydrogenase.
The nature of series [2]: In vivo inhibition of ethanol metabolism following 1 mMol/Kg i.p. As to conditions: ip.
The target of series [3] is T1, Alcohol dehydrogenase (Equus caballus) (UniProt P00327+P00328). Briefly: Intercept inhibition constant was determined against horse liver alcohol dehydrogenase in presence of acetaldehyde. Summed up:
(§1)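 Purified horse liver enzyme, reverse reaction. Freshly distilled acetaldehyde was varied (1–5 mM; 0.4–2.0 mM in some runs) with 0.1 mM NADH and at least three inhibitor levels. Initial velocities were read as A340 change, 32 points per experiment, and inhibition constants were obtained from double-reciprocal fits.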

In series [4] the target is T1, Alcohol dehydrogenase (Equus caballus). Description: Intercept inhibition constant was determined against horse liver alcohol dehydrogenase in presence of ethanol. A digest of the protocol: (§2)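 Purified horse liver enzyme with ethanol varied as substrate and NAD+ as coenzyme. At least three inhibitor concentrations were tested (e.g. 0–0.2 mM). Initial velocities were followed at 340 nm, 32 points in one experiment. Intercept and slope constants were derived from double-reciprocal plots fitted to uncompetitive or noncompetitive equations.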

Series [5] shares this target. Briefly: Slope inhibition constant was determined against horse liver alcohol dehydrogenase in presence of acetaldehyde. A digest of the protocol:
as §1

Series [6] is described as follows: Michaelis-Menten's constant was determined in vivo against rat liver alcohol dehydrogenase in presence of ethanol. In kind it is organism-based. Summed up: (§3)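 Fed male Sprague-Dawley rats (175–280 g) received inhibitor ip (0.1 M sulfoxide or ≤0.46 M amide in saline) at 0–1.0 mmol/kg. Ten minutes later ethanol (3.26 M) was given ip at 7.69, 10.9 or 19.6 mmol/kg. Tail blood was sampled over time and ethanol measured by GC against a tert-butyl alcohol internal standard. Rate was derived by Widmark's method.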

Series [7] in a line: Intercept inhibition constant was determined in vitro against purified rat liver alcohol dehydrogenase in presence of ethanol. A digest of the protocol:
(§4)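 Rat liver enzyme partially purified by (NH4)2SO4 fractionation, DEAE-cellulose and Sephadex G-100. Assays ran in 83 mM potassium phosphate pH 7.3 with 40 mM KCl (μ 0.25) at 37.8 °C, with 0.5 mM NAD+, ethanol at 0.4–2 mM and inhibitor at 0–0.6 mM. Initial rates were read at 340 nm, 32 points per experiment.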

Series [8] is described as follows: Intercept inhibition constant was determined in vivo against rat liver alcohol dehydrogenase in presence of ethanol. In kind it is organism-based. Summed up: as §3
The nature of series [9]: Michaelis-Menten's constant was determined in vitro against purified rat liver alcohol dehydrogenase in presence of ethanol. Summed up: as §4
The target in series [10] is T1, Alcohol dehydrogenase (Equus caballus). Briefly: Slope inhibition constant was determined against horse liver alcohol dehydrogenase in presence of ethanol. A digest of the protocol:
as §2

Series [11] is described as follows: Slope inhibition constant was determined against purified rat liver alcohol dehydrogenase in presence of ethanol. Summed up: as §4
Series [12] is described as follows: In vivo inhibition of ethanol metabolism following 1 mMol/Kg i.p.
Series [13] deals with CC(C)CC(N)=O. Briefly: (§5) Michaelis-Menten's constant was determined against horse liver alcohol dehydrogenase in presence of ethanol. Particulars: Equus caballus. Summed up: as §2
In series [14] the test system is [O-][S+]1CCCC1. Described as §5. As to conditions: Equus caballus. Summed up:
as §2

Series [15] has as its system CC(C)CC(N)=O. Briefly: (§6) Michaelis-Menten's constant was determined against horse liver alcohol dehydrogenase in presence of acetaldehyde. As to conditions: Equus caballus. A digest of the protocol:
as §1

In series [16] the test system is [O-][S+]1CCCC1. The series is described as §6. As to conditions: Equus caballus. Summed up:
as §1

Sequence of Alcohol dehydrogenase (Equus caballus) (from UniProt P00327+P00328) (P00328 whole entry, looked up): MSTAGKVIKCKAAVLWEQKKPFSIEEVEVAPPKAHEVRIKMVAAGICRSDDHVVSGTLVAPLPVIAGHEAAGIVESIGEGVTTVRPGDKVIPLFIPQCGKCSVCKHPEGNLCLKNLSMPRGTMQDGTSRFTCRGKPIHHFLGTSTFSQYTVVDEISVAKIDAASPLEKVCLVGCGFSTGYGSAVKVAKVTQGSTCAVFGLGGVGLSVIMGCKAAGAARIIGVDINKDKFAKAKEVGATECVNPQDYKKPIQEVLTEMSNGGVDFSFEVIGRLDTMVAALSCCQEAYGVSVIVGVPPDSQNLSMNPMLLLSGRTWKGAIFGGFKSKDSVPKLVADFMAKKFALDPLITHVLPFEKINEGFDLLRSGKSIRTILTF
Sequence of Alcohol dehydrogenase (Equus caballus) (from UniProt P00327+P00328) (P00327 whole entry, looked up): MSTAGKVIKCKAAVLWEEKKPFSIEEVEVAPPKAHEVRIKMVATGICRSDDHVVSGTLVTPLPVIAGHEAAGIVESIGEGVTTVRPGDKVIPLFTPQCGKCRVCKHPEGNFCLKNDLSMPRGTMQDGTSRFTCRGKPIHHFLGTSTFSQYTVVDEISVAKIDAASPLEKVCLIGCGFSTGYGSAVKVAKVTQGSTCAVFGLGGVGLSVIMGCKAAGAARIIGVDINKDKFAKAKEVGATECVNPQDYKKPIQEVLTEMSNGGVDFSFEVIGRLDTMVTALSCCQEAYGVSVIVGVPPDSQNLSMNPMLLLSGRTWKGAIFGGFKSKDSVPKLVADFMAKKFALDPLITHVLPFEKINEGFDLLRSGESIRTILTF

As a reminder, the Ki is the equilibrium dissociation constant of an inhibitor or competing ligand from its target. A high value points to lower affinity. A word on the inhibition in vivo: it is the percentage by which the read-out fell short of the control. Take `CC(C)C(N)=O` [ISOBUTYRAMIDE]: the Ki in series [1] worked out at 220 µM. The compound also displayed an inhibition in vivo at 1000 µmol/kg in [2] of 36%.
In general, inhibition refers to the share of the control response that was lost under treatment. Read a low inhibition as a weak effect. In the case of `[O-][S+]1CCCC1`, the Ki in series [1] was found to be 19 µM. The Kii in series [3] was 71 µM; in series [4] it was 19 µM; in series [7], 200 µM; in series [8], 340 µM/kg. For the same compound, the Kis came out at 11 µM in series [5], 130 µM in series [10] and 230 µM in series [11]. The values for the Km in [6] and in [9] were 2000 µM/kg and 350 µM, respectively. The same compound yielded an inhibition in series [12] of 63%.
As for `NC(=O)CCO`, the Ki in series [1] was found to be 8500 µM. In [2], the inhibition in vivo at 1000 µmol/kg came to 15%.
Turning to `NC(=O)CCCCCO`, in series [1], the Ki came to 1500 µM. This compound also gave an inhibition in vivo at 1000 µmol/kg in series [2] of 24%.
The compound `CC(C)C(=O)NN` returned a Ki in series [1] of 2900 µM.
Still for that read-out and setting: under `NC(=O)C(F)(F)C(F)(F)C(F)(F)F` [HEPTAFLUOROBUTYRAMIDE] stands 2000 µM; under `NNC(N)=S` [THIOSEMICARBAZIDE], 1900 µM.
`CC(C)C[S+](C)[O-]` (stereo unspecified) had a Ki in series [1] of 340 µM. Besides, in series [2], the inhibition in vivo at 1000 µmol/kg was 14%.
In the case of “Alcohol dehydrogenase (Equus caballus) (from UniProt P00327+P00328)”, the Km in series [13] was 900 µM; in series [14], 620 µM; in series [15], 150 µM; in [16], 230 µM.
Compound `[O-][S+]1CCOCC1` registered a Ki in [1] of 10600 µM.
`CC[S+](C)[O-]` (stereo unspecified): in series [1], the inhibitory constant (Ki) came to 500 µM. This compound also gave an inhibition in vivo at 1000 µmol/kg in series [2] of 16%.
As for `O=C1CC[S+]([O-])CC1`, the Ki in series [1] came to 9700 µM.
`CCCCCC[S+](C)[O-]` (stereo unspecified) yielded a Ki in [1] of 47 µM. For the same compound, the inhibition in vivo at 1000 µmol/kg in [2] is 67%.
The like results for `C[S+]([O-])Cc1ccccc1` (stereo unspecified) were, in that order, 5000 µM and 13%.
`CC[S+]([O-])CC` returned a Ki in series [1] of 1100 µM.
Compound `CC(C)CC[S+](C)[O-]` (stereo unspecified) gave a Ki in series [1] of 430 µM. Also, in [2], the inhibition in vivo at 1000 µmol/kg stood at 19%.
Compound `NC(=O)C(O)CCO` (stereo unspecified) returned a Ki in [1] of 5800 µM.
`CC(C)(Br)C(N)=O` yielded an inhibition in vivo at 1000 µmol/kg in series [2] of 5%.
`O=C1CCCCN1` registered a Ki in [1] of 13000 µM.
In turn, `NC(=O)CCCCO` registered a Ki in [1] of 4400 µM. Also, the inhibition in vivo at 1000 µmol/kg in series [2] is 9%.
Compound `CC(C)CC(N)=O` [ISOVALERAMIDE] showed an inhibition constant Ki in series [1] of 20 µM. Also, the Kii in series [3] turned out to be 460 µM; in series [4] it was 20 µM; in series [7], 20 µM; in series [8], 180 µM/kg. Further, the Kis in series [5] stood at 11 µM; in series [10], 160 µM. In series [6], the Km turned out to be 1500 µM/kg. Besides, the inhibition in vivo at 1000 µmol/kg in series [2] turned out to be 78%.
In [1], `[O-][S+]1CCCCC1` came in with a Ki of 480 µM. Moreover, in series [2], the inhibition in vivo at 1000 µmol/kg worked out at 21%.
Take `C=C[S+]([O-])c1ccccc1` (stereo unspecified): the Ki in series [1] came to 500 µM.
`NC(=O)CSCC(N)=O` showed a Ki in series [1] of 36000 µM. For the same compound, the inhibition in vivo at 1000 µmol/kg in series [2] was found to be 7%.
The like results for `COCC(N)=O` [METHOXYACETAMIDE] were, in that order, 600 µM and 18%.
Compound `CC[S+]([O-])c1ccccc1` (stereo unspecified) had a Ki in [1] of 12500 µM.
Turning to `CCCCCCCCC(N)=O` [NONANOAMIDE], in series [2], the inhibition in vivo at 1000 µmol/kg came out at 15%.
Take `NC(=O)CCCl`: the Ki in [1] was determined as 5300 µM. The compound further returned an inhibition in vivo at 1000 µmol/kg in [2] of 15%.
Compound `NC(=O)C1CC1` [CYCLOPROPANECARBOXYLIC ACID AMIDE] gave a Ki in [1] of 790 µM. Moreover, in series [2], the inhibition in vivo at 1000 µmol/kg worked out at 29%.
In turn, `[O-][S+]1CCNCC1` gave a Ki in series [1] of 120000 µM.
The compound `NC(=O)CCCO` returned a Ki in [1] of 6800 µM. This compound also gave an inhibition in vivo at 1000 µmol/kg in [2] of 5%.
The like results for `C[S+]([O-])c1ccccc1` (stereo unspecified) [METHYLPHENYLSULFOXIDE] were, in that order, 200 µM and 19%.
In series [1], `NC(N)=S` [THIOUREA] returned a Ki of 42000 µM.
In turn, `CCCCCCCCCCCCCC[S+](C)[O-]` (stereo unspecified) yielded a Ki in series [1] of 10 µM. The compound further yielded an inhibition in vivo at 1000 µmol/kg in series [2] of 15%.
The like results for `[O-][S+]1CCC1` were, in that order, 150 µM and 25%.
The like results for `CC(C)(C)CC(N)=O` were, in that order, 150 µM and 71%.
